In ChEMBL document CHEMBL4270594, “Design, synthesis and pharmacological evaluation of new 3-(1H-benzimidazol-2-yl)quinolin-2(1H)-one derivatives as potential antitumor agents” (Eur J Med Chem, 2018):
Activity calls are given as the source filed them. No cut-off for these calls is given here.

Columns and labels:
Mus musculus [1] = assay: Downregulation of PARP protein expression in tumor tissues of Balb/c nude mouse xenografted with human Bel7404 cells at 25 to 50 mg/kg, ip bid for 20 days measured on day 21 by Western blot analysis; type: functional, organism-based
Mus musculus [2] = assay: Downregulation of caspase-9 protein expression in tumor tissues of Balb/c nude mouse xenografted with human Bel7404 cells at 25 to 50 mg/kg, ip bid for 20 days measured on day 21 by Western blot analysis; type: functional, organism-based
BEL-7404 tumor cell line [3] = assay: Antitumor activity against human Bel7404 cells xenografted in Balb/c nude mouse assessed as tumor growth inhibition at 25 mg/kg, ip bid for 20 days measured on day 21 post last dose relative to control; type: functional; conditions: BEL-7404, ip, read-out: TGI
BEL-7404 tumor cell line [4] = assay: Cell cycle arrest in human Bel7404 cells assessed as accumulation at G2-phase at 9 uM after 48 hrs by propidium iodide staining based flow cytometry (reference value: 18.84%); type: functional
BEL-7404 tumor cell line [5] = assay: Antitumor activity against human Bel7404 cells xenografted in Balb/c nude mouse assessed as relative tumor volume increment rate at 50 mg/kg, ip bid for 20 days measured on day 21 post last dose relative to control; type: functional
BEL-7404 tumor cell line [6] = assay: Antitumor activity against human Bel7404 cells xenografted in Balb/c nude mouse assessed as induction of necrosis at 25 to 50 mg/kg, ip for 20 days measured on day 21 post last dose by hematoxylin and eosin staining based microscopic method; type: functional, organism-based
BEL-7404 tumor cell line [7] = assay: Cell cycle arrest in human Bel7404 cells assessed as accumulation at S-phase at 9 uM after 48 hrs by propidium iodide staining based flow cytometry (reference value: 22%); type: functional
BEL-7404 tumor cell line [8] = assay: Antitumor activity against human Bel7404 cells xenografted in Balb/c nude mouse assessed as relative tumor volume increment rate at 25 mg/kg, ip bid for 20 days measured on day 21 post last dose relative to control; type: functional
HepG2 [9] = assay: Induction of mitochondrial cytochrome-c release in to cytotol in human HepG2 cells at 6 to 10 uM after 12 hrs by Western blot analysis; type: functional, cell-based
HepG2 [10] = assay: Upregulation of caspase-3 protein expression in human HepG2 cells at 6 to 10 uM after 12 hrs by Western blot analysis; type: functional, cell-based
How it was run: (§1)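 HepG2 cell lysates after compound treatment analyzed by western blot for the target protein, compared with untreated negative control.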

HepG2 [11] = assay: Upregulation of caspase-9 protein expression in human HepG2 cells at 6 to 10 uM after 12 hrs by Western blot analysis; type: functional, cell-based; how it was run: as §1
HepG2 [12] = assay: Induction of apoptosis in human HepG2 cells assessed as live cells at 8 uM after 24 hrs by Annexin V-FITC/ propidium iodide staining based flow cytometry (reference value: 91.31%); type: functional
HepG2 [13] = assay: Upregulation of p53 protein expression in human HepG2 cells at 6 to 10 uM after 12 hrs by Western blot analysis; type: functional, cell-based; how it was run: as §1
HepG2 [14] = assay: Upregulation of p27 protein expression in human HepG2 cells at 6 to 10 uM after 12 hrs by Western blot analysis; type: functional, cell-based; how it was run: as §1
HepG2 [15] = assay: Induction of apoptosis in human HepG2 cells assessed as early apoptotic cells at 6 uM after 24 hrs by Annexin V-FITC/ propidium iodide staining based flow cytometry (reference value: 6.5%); type: functional
HepG2 [16] = assay: Upregulation of p53 protein expression in human HepG2 cells at 8 uM after 12 hrs by Western blot analysis; type: functional, cell-based
HepG2 [17] = assay: Induction of apoptosis in human HepG2 cells assessed as late apoptotic cells at 8 uM after 24 hrs by Annexin V-FITC/ propidium iodide staining based flow cytometry (reference value: 1.91%); type: functional
HepG2 [18] = assay: Induction of intracellular calcium level in human HepG2 cells at 6 to 10 uM after 24 hrs by Fluo3-AM staining based fluorescence microscopic method; type: functional, cell-based
HepG2 [19] = assay: Upregulation of p21 protein expression in human HepG2 cells at 6 to 10 uM after 12 hrs by Western blot analysis; type: functional, cell-based; how it was run: as §1
HepG2 [20] = assay: Induction of apoptosis in human HepG2 cells assessed as late apoptotic cells at 10 uM after 24 hrs by Annexin V-FITC/ propidium iodide staining based flow cytometry (reference value: 1.91%); type: functional
HepG2 [21] = assay: Induction of apoptosis in human HepG2 cells assessed as live cells at 10 uM after 24 hrs by Annexin V-FITC/ propidium iodide staining based flow cytometry (reference value: 91.31%); type: functional
Mus musculus [22] = assay: Upregulation of APAF-1 protein expression in tumor tissues of Balb/c nude mouse xenografted with human NCI-H460 cells at 25 to 50 mg/kg, ip bid for 13 days measured on day 14 by Western blot analysis; type: functional, organism-based
HepG2 [23] = assay: Cell cycle arrest in human HepG2 cells assessed as accumulation at S-phase at 10 uM after 48 hrs by propidium iodide staining based flow cytometry (reference value: 30.49%); type: functional
HepG2 [24] = assay: Cell cycle arrest in human HepG2 cells assessed as accumulation at G1-phase at 8 uM after 48 hrs by propidium iodide staining based flow cytometry (reference value: 50.47%); type: functional
Mus musculus [25] = assay: Upregulation of p53 protein expression in tumor tissues of Balb/c nude mouse xenografted with human NCI-H460 cells at 25 to 50 mg/kg, ip bid for 13 days measured on day 14 by Western blot analysis; type: functional, organism-based
How it was run: (§2)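 Tumors from NCI-H460 xenografted BALB/c nude mice (25 or 50 mg/kg, vehicle 5% DMSO in saline) collected at day 14; protein levels in tumor tissue determined by western blot versus vehicle control.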

Mus musculus [26] = assay: Upregulation of Bax protein expression in tumor tissues of Balb/c nude mouse xenografted with human NCI-H460 cells at 25 to 50 mg/kg, ip bid for 13 days measured on day 14 by Western blot analysis; type: functional, organism-based; how it was run: as §2
HepG2 [27] = assay: Induction of apoptosis in human HepG2 cells assessed as necrotic cells at 6 uM after 24 hrs by Annexin V-FITC/ propidium iodide staining based flow cytometry (reference value: 0.28%); type: functional
HepG2 [28] = assay: Cell cycle arrest in human HepG2 cells assessed as accumulation at G1-phase at 6 uM after 48 hrs by propidium iodide staining based flow cytometry (reference value: 50.47%); type: functional
HepG2 [29] = assay: Induction of apoptosis in human HepG2 cells assessed as cell budding at 6 to 10 uM after 12 hrs by acridine orange/ethidium bromide staining based fluorescence microscopic method; type: functional
HepG2 [30] = assay: Induction of apoptosis in human HepG2 cells assessed as morphological changes at 6 to 10 uM after 12 hrs by […] staining based fluorescence microscopic method; type: functional, cell-based
How it was run: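 HepG2 cells treated for 12 h, stained with Hoechst 33258 and viewed by fluorescence microscopy for nuclear blue fluorescence and apoptotic morphology, compared with untreated cells.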

HepG2 [31] = assay: Upregulation of PARP protein expression in human HepG2 cells at 6 to 10 uM after 12 hrs by Western blot analysis; type: functional, cell-based; how it was run: as §1
HepG2 [32] = assay: Cell cycle arrest in human HepG2 cells assessed as accumulation at G2-phase at 8 uM after 48 hrs by propidium iodide staining based flow cytometry (reference value: 19.04%); type: functional
HepG2 [33] = assay: Induction of apoptosis in human HepG2 cells assessed as membrane blebbing at 6 to 10 uM after 12 hrs by acridine orange/ethidium bromide staining based fluorescence microscopic method; type: functional, cell-based
How it was run: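 HepG2 cells stained with acridine orange/ethidium bromide and examined by fluorescence microscopy; nuclei scored as yellow/green or orange, with pycnosis, membrane blebbing and cell budding taken as apoptotic morphology.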

For `O=c1[nH]c2cc3c(cc2cc1-c1nc2cc(Cl)ccc2[nH]1)OCO3`, the Activity (Mus musculus [1]) was “Active”, the Activity (Mus musculus [2]) was “Active” and the inhibition in vivo at 25 mg/kg (BEL-7404 tumor cell line [3]) was 41.2%. For the same compound, the Activity (BEL-7404 tumor cell line [4]) was 30.58%, the T/C (BEL-7404 tumor cell line [5]) was 44.8% and the Activity (BEL-7404 tumor cell line [6]) was “Active”. For the same compound, the Activity (BEL-7404 tumor cell line [7]) was 23.66% and the T/C (BEL-7404 tumor cell line [8]) was 51.5%.

In the case of `O=c1[nH]c2ccccc2cc1-c1nc2cc(Cl)ccc2[nH]1`, the Activity (HepG2 [9]) is reported as “Active”, the Activity (HepG2 [10]) is reported as “Active” and the Activity (HepG2 [11]) is reported as “Active”. The Activity (HepG2 [12]) was 53.37%, the Activity (HepG2 [13]) was “Active” and the Activity (HepG2 [14]) was “Active”. The Activity (HepG2 [15]) was 20.22%, the Activity (HepG2 [16]) was “Active” and the Activity (HepG2 [17]) was 10.42%. For the same compound, the Activity (HepG2 [18]) was “Active”, the Activity (HepG2 [19]) was “Active” and the Activity (HepG2 [20]) was 16.68%. For the same compound, the Activity (HepG2 [21]) was 37.3%, the Activity (Mus musculus [22]) was “Active” and the Activity (HepG2 [23]) was 27.24%. The Activity (HepG2 [24]) was 31.1%, the Activity (Mus musculus [25]) was “Active” and the Activity (Mus musculus [26]) was “Active”. For the same compound, the Activity (HepG2 [27]) was 0.76%, the Activity (HepG2 [28]) was 41.52% and the Activity (HepG2 [29]) was “Active”. The Activity (HepG2 [30]) was “Active”, the Activity (HepG2 [31]) was “Active” and the Activity (HepG2 [32]) was 39.71%. For the same compound, the Activity (HepG2 [33]) was “Active”.
